Our source for the IC50 values is ChEMBL document CHEMBL1148841, “Synthesis, structural revision, and antioxidant activities of antimutagenic homoisoflavonoids from Hoffmanosseggia intricata” (Bioorg Med Chem Lett, 2007).

In assay [1] the test system is Radical scavenging activity. Nature of the assay: Antioxidant activity assessed as DPPH free radical scavenging activity. It counts as functional. The procedure, abridged:
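Scavenging measured as reduction of the coloured DPPH (1,1-diphenyl-2-picrylhydrazyl) radical in methanolic solution; activity given as IC50.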

Assay [2] is described as follows: Antioxidant activity assessed as superoxide scavenging activity by NBT reduction assay. The assay is classed as functional. The method in brief: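 Superoxide radicals produced in vitro by a non-enzymatic system; scavenging followed by nitro blue tetrazolium photoreduction, read spectrophotometrically at 560 nm; activity given as the concentration giving 50% inhibition (IC50).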

Structures are written as SMILES.

In the case of `COc1ccc(/C=C2\COc3c(ccc(O)c3O)C2=O)cc1` [INTRICATINOL], the figures for the IC50 in assay [1] and in assay [2] were 10.1 µM and 30.1 µM, respectively.
In the same order, the values of `O=C1/C(=C/c2ccc(O)c(O)c2)COc2c1ccc(O)c2O` are 4.5 µM and 8.5 µM.
In the same order, the values of `COc1ccc(O)c(C(C)(C)C)c1.COc1ccc(O)cc1C(C)(C)C` [BUTYLATED HYDROXYANISOLE] are 34 µM and 966 µM.
For `COc1ccc(/C=C2\COc3c(ccc(OC)c3O)C2=O)cc1` [INTRICATIN], the half-inhibitory concentration (IC50) in assay [1] and in assay [2] was above 200 µM throughout.
`O=C1/C(=C/c2ccc(O)cc2)COc2c1ccc(O)c2O`: the figures for the IC50 in assay [1] and in assay [2] were 8.3 µM and 26.5 µM, respectively.
As to `O=C1O[C@H]([C@@H](O)CO)C(O)=C1O` [ASCORBIC ACID], the IC50 in assay [1] was 25.1 µM; in assay [2] it was 852 µM.
